Experimental data taken from ChEMBL document CHEMBL1122485, “Antibacterially active substituted anilides of carboxylic and sulfonic acids” (1983).
Values after ≈ are worked out from the molar mass of the structure shown.

What was measured:
Bacillus cereus [1] = assay: Activity at 10 ppm against Bacillus cereus NRRL 3711; x=Effective; assay type: functional, organism-based
Method in brief: (§1)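 Gram-positive panel on nutrient agar containing compound at 10, 1.0 and 0.1 ppm, duplicate plates. Six 15-µL drops per species, each holding 10⁷ vegetative cells (10⁶ for L. plantarum). Hexachlorophene and no-compound plates were run alongside. Plates were incubated 5 days at 30 °C and scored for growth. MIC was taken as the lowest level with no colonies on either plate.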

[2] = system: Lactiplantibacillus plantarum; assay: Activity at 10 ppm against Lactobacillus plantarum; x=Effective; assay type: functional, organism-based; method in brief: as §1
Staphylococcus aureus [3] = assay: Bacteriostatic activity against Staphylococcus aureus ATCC 6538 at 10 ppm concentration; + =Positive; assay type: functional, organism-based
Method in brief: (§2)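 S. aureus was inoculated at 10⁷/mL into 10 mL nutrient broth with 10 ppm compound. Those tubes were centrifuged (10000g, 10 min), resuspended in sterile diluent and streaked onto nutrient agar. Colonies after 48 h at 30 °C meant bacteriostatic; none meant bactericidal.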

Staphylococcus aureus [4] = assay: Minimum inhibitory concentration against staphylococcus aureus ATCC 6538; assay type: functional
Method in brief: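 Agar dilution: 1% stocks in 95% ethanol or water, serially diluted into nutrient agar (pH 6.8) to 1000, 100, 10 and 1 ppm. Plates were dried 30 min at 37 °C and spotted with ten drops of 24-h nutrient broth culture. Incubation was 48 h at 37 °C, in duplicate, with hexachlorophene as standard. MIC was the lowest level with no growth of any inoculum on either dish.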

Enterococcus faecalis [5] = assay: Activity at 10 ppm against Streptococcus faecalis; x=Effective; assay type: functional, organism-based; method in brief: as §1
Staphylococcus aureus [6] = assay: Activity at 10 ppm against Staphylococcus aureus ATCC 6538; x=Effective; assay type: functional, organism-based
Staphylococcus aureus [7] = assay: Bactericidal activity against Staphylococcus aureus ATCC 6538 at 10 ppm concentration; - = Negative; assay type: functional, organism-based; method in brief: as §2
Staphylococcus aureus [8] = assay: Bacteriostatic activity against Staphylococcus aureus ATCC 6538 at 10 ppm concentration; - = Negative; assay type: functional, organism-based; method in brief: as §2
Bacillus cereus [9] = assay: Activity at 1 ppm against Bacillus cereus NRRL 3711; x=Effective; assay type: functional, organism-based; method in brief: as §1
[10] = system: Lactiplantibacillus plantarum; assay: Activity at 1 ppm against Lactobacillus plantarum; x=Effective; assay type: functional, organism-based; method in brief: as §1
Staphylococcus aureus [11] = assay: Bacteriostatic activity against Staphylococcus aureus ATCC 6538 at 1 ppm concentration; + =Positive; assay type: functional, organism-based
Enterococcus faecalis [12] = assay: Activity against Streptococcus faecalis; xe=S. faecalis was inhibited at 10 p.p.m. but not at 1 ppm; assay type: functional, organism-based; method in brief: as §1
Staphylococcus aureus [13] = assay: Activity at 1 ppm against Staphylococcus aureus ATCC 6538; x=Effective; assay type: functional, organism-based
Staphylococcus aureus [14] = assay: Bactericidal activity against Staphylococcus aureus ATCC 6538 at 1 ppm concentration; - = Negative; assay type: functional, organism-based
Staphylococcus aureus [15] = assay: Bactericidal activity against Staphylococcus aureus ATCC 6538 at >10 ppm concentration; - = Negative; assay type: functional, organism-based
Staphylococcus aureus [16] = assay: Bacteriostatic activity against Staphylococcus aureus ATCC 6538 at >10 ppm concentration; - = Negative; assay type: functional, organism-based
Bacillus cereus [17] = assay: Activity at 10 ppm against Bacillus cereus NRRL 3711;* = Effective; assay type: functional, organism-based; method in brief: as §1
[18] = system: Lactiplantibacillus plantarum; assay: Activity at 10 ppm against Lactobacillus plantarum;* = Effective; assay type: functional, organism-based; method in brief: as §1
Staphylococcus aureus [19] = assay: Activity at 10 ppm against Staphylococcus aureus ATCC 6538;* = Effective; assay type: functional, organism-based
Enterococcus faecalis [20] = assay: Activity at 1 ppm against Streptococcus faecalis; x=Effective; assay type: functional, organism-based; method in brief: as §1
Staphylococcus aureus [21] = assay: Bactericidal activity against Staphylococcus aureus ATCC 6538 at 1 ppm concentration; + =Positive; assay type: functional, organism-based
Bacillus cereus [22] = assay: Activity at 10 ppm against Bacillus cereus NRRL 3711; d=A few resistant colonies grew; assay type: functional, organism-based; method in brief: as §1
Staphylococcus aureus [23] = assay: Bactericidal activity against Staphylococcus aureus ATCC 6538 at 10 ppm concentration; + =Positive; assay type: functional, organism-based; method in brief: as §2
Staphylococcus aureus [24] = assay: Bacteriostatic activity against Staphylococcus aureus ATCC 6538 at 10 ppm concentration; x=Effective; assay type: functional, organism-based; method in brief: as §2
Staphylococcus aureus [25] = assay: Bactericidal activity against Staphylococcus aureus ATCC 6538 at 10 ppm concentration; -=Negative; assay type: functional, organism-based; method in brief: as §2

Row | Structure (SMILES) | Activity [2] | Activity (Staphylococcus aureus [3]) | MIC (Staphylococcus aureus [4]) [µg/mL] | Activity (Enterococcus faecalis [5]) | Activity (Staphylococcus aureus [6]) | Activity (Staphylococcus aureus [7]) | other results
1 | C=C(CCCCCC)C(=O)Nc1cc([N+](=O)[O-])ccc1O | Concentration effective | Negative | 1 (≈ 3.42 µM) | Concentration effective | Concentration effective | Negative | Activity (Bacillus cereus [1]): Concentration effective
2 | CCCCc1ccc(S(=O)(=O)Nc2ccc(Cl)c([N+](=O)[O-])c2)cc1 | Concentration effective | – | 1 (≈ 2.71 µM) | Concentration effective | – | Negative | Activity (Staphylococcus aureus [8]): Negative
3 | CCCCCCCC(=O)Nc1ccc(Cl)c([N+](=O)[O-])c1 | Concentration effective | – | 1 (≈ 3.35 µM) | – | – | Negative | Activity (Bacillus cereus [1]): Concentration effective; Activity (Staphylococcus aureus [8]): Negative
4 | C=C(CCCCCCC)C(=O)Nc1cc([N+](=O)[O-])ccc1O | – | – | 1 (≈ 3.26 µM) | – | – | – | Activity (Bacillus cereus [9]): Concentration effective; Activity [10]: Concentration effective; Activity (Staphylococcus aureus [11]): Negative; Activity (Enterococcus faecalis [12]): Inhibited at 10ppm but not at 1ppm; Activity (Staphylococcus aureus [13]): Concentration effective; Activity (Staphylococcus aureus [14]): Negative
5 | CCCCCCCCC(=O)Nc1cc(Cl)ccc1O | – | – | 1 (≈ 3.52 µM) | – | – | – | Activity (Staphylococcus aureus [15]): Negative; Activity (Staphylococcus aureus [16]): Negative
6 | CCCCCCCC(=O)Nc1cc(Cl)cc(Cl)c1 | – | Negative | 1 (≈ 3.47 µM) | – | – | Negative | Activity (Bacillus cereus [17]): Concentration effective; Activity [18]: Concentration effective; Activity (Staphylococcus aureus [19]): Concentration effective
7 | C=C(CCCCCCCC)C(=O)Nc1cc([N+](=O)[O-])ccc1O | – | – | 1 (≈ 3.12 µM) | – | – | – | Activity (Bacillus cereus [9]): Concentration effective; Activity [10]: Concentration effective; Activity (Staphylococcus aureus [11]): Positive; Activity (Enterococcus faecalis [20]): Concentration effective; Activity (Staphylococcus aureus [13]): Concentration effective; Activity (Staphylococcus aureus [21]): Positive
8 | C=C(CCCCC)C(=O)Nc1cc(Cl)cc(Cl)c1 | Concentration effective | Negative | 1 (≈ 3.49 µM) | – | Concentration effective | Negative | Activity (Bacillus cereus [22]): A few resistant colonies grew
9 | CCCc1ccc(S(=O)(=O)Nc2ccc(Cl)c(Cl)c2)cc1 | Concentration effective | – | 1 (≈ 2.9 µM) | Concentration effective | – | – | Activity (Staphylococcus aureus [8]): Negative; Activity (Staphylococcus aureus [23]): Negative
10 | CCCCCCCCCC(=O)Nc1cc([N+](=O)[O-])ccc1O | – | Negative | 1 (≈ 3.24 µM) | – | – | Negative | Activity (Staphylococcus aureus [24]): Concentration effective
11 | CCCCCCCC(=O)Nc1ccc(Cl)c(Cl)c1 | Concentration effective | Negative | 1 (≈ 3.47 µM) | – | Concentration effective | – | Activity (Bacillus cereus [22]): A few resistant colonies grew; Activity (Staphylococcus aureus [25]): Negative
12 | CCCCCCCCC(=O)Nc1ccc(Cl)c([N+](=O)[O-])c1 | Concentration effective | Negative | 1 (≈ 3.2 µM) | – | – | Negative | Activity (Bacillus cereus [22]): A few resistant colonies grew
13 | CCCc1ccc(S(=O)(=O)Nc2cc(Cl)ccc2O)cc1 | Concentration effective | Negative | 1 (≈ 3.07 µM) | Concentration effective | Concentration effective | Negative | Activity (Bacillus cereus [1]): Concentration effective
